Measured values taken from ChEMBL document CHEMBL4477192, “Laxitextines A and B, Cyathane Xylosides from the Tropical Fungus Laxitextum incrustatum” (J Nat Prod, 2016).
≈ marks a conversion by molar mass, not a printed value. Calls of active or inactive are those of the source. The calls are words filed in the database; no cut-off is given here.

How the values were obtained:
Staphylococcus aureus [1] = assay: microbe, parasite or virus in culture; conditions: DSM 1182
Bacillus subtilis = assay: Antimicrobial activity against Bacillus subtilis DSM 10 after 24 to 48 hrs by serial dilution method; format: functional
Staphylococcus aureus [2] = assay: Antimicrobial activity against Staphylococcus aureus DSM 346 at 20 uL of 1 mg/ml compound solution after 24 to 48 hrs by serial dilution method; format: functional
Staphylococcus aureus [3] = assay: Antimicrobial activity against Staphylococcus aureus DSM 346 at 2 uL of 1 mg/ml compound solution after 24 to 48 hrs by serial dilution method; format: functional
Staphylococcus aureus [4] = assay: Antimicrobial activity against Methicillin-resistant Staphylococcus aureus DSM 1182 at 20 uL of 1 mg/ml compound solution after 24 to 48 hrs by serial dilution method; format: functional
L929 = assay: Antiproliferative activity against mouse L929 cells after 5 days by MTT assay; format: functional, cell-based; conditions: L929, 120 h
Summary of the method: (§1)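 Serial dilution in 96-well tissue-culture plates starting from 3.0 μL of 1 mg/mL stock. L929 grown in DMEM; MCF-7 and A431 in RPMI; each with 10% FBS. Incubation at 37 °C under 5% CO2 for 5 days. Methanol as negative control, epothilone A as positive control. IC50 in μM.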

HUVEC = assay: Antiproliferative activity against HUVEC after 5 days by MTT assay; format: functional, cell-based; conditions: Homo sapiens, 120 h
A-431 = assay: Antiproliferative activity against human A431 cells after 5 days by MTT assay; format: functional, cell-based; conditions: A-431, 120 h
Summary of the method: as §1

MCF7 = assay: Antiproliferative activity against human MCF7 cells after 5 days by MTT assay; format: functional, cell-based; conditions: MCF7, 120 h
Summary of the method: as §1

Staphylococcus aureus [5] = conditions: DSM 1182

**Q.** With `CN[C@H](CC(C)C)C(=O)N[C@H]1C(=O)N[C@@H](CC(N)=O)C(=O)N[C@H]2C(=O)N[C@H]3C(=O)N[C@H](C(=O)N[C@H](C(=O)O)c4cc(O)cc(O)c4-c4cc3ccc4O)[C@H](O)c3ccc(c(Cl)c3)Oc3cc2cc(c3O[C@@H]2O[C@H](CO)[C@@H](O)[C@H](O)[C@H]2O[C@H]2C[C@](C)(N)[C@H](O)[C@H](C)O2)Oc2ccc(cc2Cl)[C@H]1O` [VANCOMYCIN] as the molecule, how does the MIC (Staphylococcus aureus [1]) read?
**A.** 1.6 mg/L (≈ 1.1 µM)

**Q.** `CC(C)C1=C2[C@H]3CC[C@@H]4CO[C@@]5(O)[C@H](O)CO[C@H]6O[C@@H]([C@@H]4[C@]65O)[C@]3(C)CC[C@@]2(C)CC1` was tested. Which MIC (Bacillus subtilis) did it give?
**A.** 76.7 µM (≈ 33.3 µg/mL)

**Q.** And the MIC (Staphylococcus aureus [2])?
**A.** 17.9 µM

**Q.** And the MIC (Staphylococcus aureus [3])?
**A.** 6.6 mg/L (≈ 15.2 µM)

**Q.** What about the MIC (Staphylococcus aureus [4]) of the same molecule?
**A.** 17.9 µM (≈ 7.78 µg/mL)

**Q.** And the IC50 (L929)?
**A.** 17.3 µM

**Q.** What about the IC50 (HUVEC) of the same molecule?
**A.** 4.8 µM

**Q.** What about the IC50 (A-431) of the same molecule?
**A.** 5.8 µM

**Q.** And the IC50 (MCF7)?
**A.** 2.3 µM

**Q.** What about the MIC (Staphylococcus aureus [5]) of the same molecule?
**A.** inactive

**Q.** Which results are given for `CC(C)C1=C2[C@H]3CC[C@@H]4[C@@H]5O[C@]6(O)[C@@]7(O)[C@@H](OC[C@]6(O)O5)O[C@@H]([C@@H]47)[C@]3(C)CC[C@@]2(C)CC1`?
**A.** MIC (Bacillus subtilis): 37.4 µM (≈ 16.8 µg/mL); MIC (Staphylococcus aureus [2]): 15.7 mg/L; MIC (Staphylococcus aureus [3]): inactive; MIC (Staphylococcus aureus [4]): 140 µM (≈ 62.8 µg/mL); IC50 (L929): 16.1 µM; IC50 (HUVEC): 3.6 µM; IC50 (A-431): 4.9 µM; IC50 (MCF7): 2 µM; MIC (Staphylococcus aureus [5]): inactive
